Values after ≈ are worked out from the molar mass of the structure shown.
Assays:
A549 = test: Cytotoxic activity evaluated against A549 tumor cells; settings: Homo sapiens
[1] = Relative concentration of compound in brain compared to concentration in plasma (9.4 ug/mL) at the time of tissue collection from mice; relative concentration; type: ADME, organism-based; settings: mouse, read-out: Other
Candida albicans [2] = test: Minimum inhibitory concentration evaluated against Candida albicans; type: functional
[3] = Cytotoxic activity was evaluated against Daoy tumor cells; type: functional, cell-based; settings: Homo sapiens
Method in brief: (§1)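 Cytotoxicity was read by MTT dye reduction for suspension cultures or sulforhodamine B for monolayer cultures. For reversal of multidrug resistance, reserpine was added as reversing agent ([…] as printed).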

D54 cell line = test: Cytotoxic Activity was evaluated against D54 tumor cells; type: functional, cell-based; settings: Homo sapiens; method in brief: as §1
Dihydrofolate reductase [4] = molecular target: T1, Dihydrofolate reductase (Candida albicans, UniProt P22906); test: Inhibition of Dihydrofolate reductase enzyme from Candida albicans
T1 sequence (P22906 whole entry): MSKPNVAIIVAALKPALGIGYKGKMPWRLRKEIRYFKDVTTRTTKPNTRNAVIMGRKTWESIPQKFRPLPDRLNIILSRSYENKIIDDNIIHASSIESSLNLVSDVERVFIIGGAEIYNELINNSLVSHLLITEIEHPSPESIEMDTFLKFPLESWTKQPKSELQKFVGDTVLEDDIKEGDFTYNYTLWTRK

HCT-8 [5] = test: Activity was evaluated against HCT-8 tumor cells; type: functional, cell-based; settings: Homo sapiens; method in brief: as §1
[6] = Cytotoxic activity was evaluated against L tumor cells; type: functional, cell-based; settings: Mus musculus; method in brief: as §1
P388 = test: Cytotoxic activity was evaluated against P388D1 tumor cells; type: functional, cell-based; settings: Mus musculus; method in brief: as §1
U373 MG = test: Cytotoxic activity was evaluated against U373MG tumor cells; type: functional, cell-based, U-373MG ATCC; settings: Homo sapiens; method in brief: as §1
U-87 MG = test: Cytotoxic activity was evaluated against U87MG tumor cells; type: functional, cell-based, U-87MG ATCC; settings: Homo sapiens; method in brief: as §1
Vero = test: Cytotoxic Activity was evaluated against Vero tumor cells; type: functional, cell-based; settings: Chlorocebus sabaeus; method in brief: as §1
Dihydrofolate reductase [7] = molecular target: T2, Dihydrofolate reductase (Homo sapiens, UniProt P00374); test: Inhibition of human recombinant Dihydrofolate reductase enzyme
T2 sequence (P00374 whole entry): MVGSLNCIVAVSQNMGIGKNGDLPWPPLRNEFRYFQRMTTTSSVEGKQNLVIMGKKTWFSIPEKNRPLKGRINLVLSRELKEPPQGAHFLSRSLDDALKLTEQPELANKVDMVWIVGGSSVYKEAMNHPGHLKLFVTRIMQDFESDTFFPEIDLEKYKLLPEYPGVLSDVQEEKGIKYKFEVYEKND

NCI-H460 = test: Cytotoxic Activity was evaluated against H460 tumor cells; type: functional, cell-based; settings: Homo sapiens; method in brief: as §1
HCT-8 [8] = test: Cytotoxic Activity was evaluated against HCT-8 tumor cells; type: functional, cell-based; settings: Homo sapiens; method in brief: as §1
Mus musculus [9] = test: Effect on life span of mice with intracranially implanted P388 Leukemic cells; type: functional
Method in brief: (§2)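 CDF-1 female mice (18–20 g, 5 or 8/group); P388 leukemia, maintained by in vivo serial passage, implanted intracranially at 1 × 10^5 cells. Treatment started 24 h later; test agents suspended in 0.5% carboxymethyl cellulose plus 1% Tween 80, given sc or ip qd × 10. Read-out was percent increase in life span versus controls.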

Mus musculus [10] = test: Effect on life span of mice with intraperitoneally implanted P388 Leukemic cells; type: functional
Method in brief: (§3)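 CDF-1 female mice (18–20 g, 5 or 8/group); P388 or P388/ADR cells implanted ip at 1 × 10^6 cells. Dosing began 24 h later; agents suspended in 0.5% carboxymethyl cellulose plus 1% Tween 80, given sc or ip qd × 10. Read-out was percent increase in life span.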

Mus musculus [11] = test: Effect on life span of mice with intraperitoneally implanted P388/ADR Leukemic cells; type: functional; method in brief: as §3
Mus musculus [12] = organism: Mus musculus; test: Effect on Pneumocystis carinii pneumonia in SCID mice in presence of leucovorin; type: functional
Method in brief: (§4)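 SCID mice (10-11/group) were dosed prophylactically once daily from day 1 postinfection, 42 doses. Test drug in D5W was given ip, then leucovorin 12 mg/kg sc 30 min later. Trimethoprim 50 mg/kg plus sulfamethoxazole 250 mg/kg was given orally, and controls received D5W ip and sc. Lung impression smears were taken 24 h after the last dose and stained by immunofluorescence. Infection was scored 0-4 semilogarithmically, reported as mean ± SEM and as infected/total mice.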

Mus musculus [13] = organism: Mus musculus; test: Number of mice infected to that of total number of mice ([…]/[…]); type: functional, organism-based
Candida albicans [14] = test: Minimum inhibitory concentration was evaluated against Candida albicans; type: functional
143B = test: Cytotoxic Activity was evaluated against 143B (TK-) tumor cells; type: functional, cell-based; settings: Homo sapiens; method in brief: as §1
[15] = Relative concentration of compound in brain compared to concentration in plasma (0.4 ug/mL) at the time of tissue collection from mice; relative concentration; type: ADME, organism-based; settings: mouse, read-out: Activity
Mus musculus [16] = test: Effect on life span of mice with intracranially implanted P388 Leukemic cells at 10 mg/kg by subcutaneous injection; type: functional; method in brief: as §2
Mus musculus [17] = test: Effect on life span of mice with intraperitoneally implanted P388 Leukemic cells at 10 mg/kg by subcutaneous injection; type: functional; method in brief: as §3
Mus musculus [18] = test: Effect on life span of mice with intraperitoneally implanted P388/ADR Leukemic cells at 10 mg/kg by subcutaneous injection; type: functional; method in brief: as §3
Mus musculus [19] = organism: Mus musculus; test: Effect on Pneumocystis carinii pneumonia in SCID mice in the presence of leucovorin; type: functional; method in brief: as §4
Mus musculus [20] = organism: Mus musculus; test: Number of mice infected to that of total number of mice (2/11); type: functional, organism-based
Mus musculus [21] = organism: Mus musculus; test: Effect on Candida albicans nephritis and Meningitis in Immunosuppressed Mice brain; type: functional
Method in brief: (§5)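 Immunosuppressed CD-1 female mice (10/group) given cyclophosphamide ip, 160 and 40 mg/kg on days -4 and -1; C. albicans 5 × 10^4 cfu/mouse iv via lateral tail vein. Sc dosing of 20 or 50 mg/kg in sesame oil at 3, 7, 24, 30 h post-inoculation; sulfamethoxazole 200 mg/kg ip in D5W given 1 h before each dose. Kidney and brain cultured at 48 h; log cfu/g tissue.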

Mus musculus [22] = organism: Mus musculus; test: Effect on Candida albicans nephritis and Meningitis in Immunosuppressed Mice brain in the presence of SMX; type: functional
Method in brief: (§6)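 Immunosuppressed CD-1 female mice (10/group; cyclophosphamide 160 and 40 mg/kg ip on days -4 and -1) inoculated iv via lateral tail vein with 5 × 10^4 cfu C. albicans. Compound sc in 0.1 mL sesame oil (20 or 50 mg/kg) at 3, 7, 24, 30 h; sulfamethoxazole 200 mg/kg ip in D5W 1 h before each dose. Kidney and brain cultured at 48 h; log cfu/g tissue, duplicate or single experiments.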

Mus musculus [23] = organism: Mus musculus; test: Effect on Candida albicans nephritis and Meningitis in Immunosuppressed Mice kidney; type: functional; method in brief: as §5
Mus musculus [24] = organism: Mus musculus; test: Effect on Candida albicans nephritis and Meningitis in Immunosuppressed Mice kidney in the presence of SMX; type: functional; method in brief: as §6
[25] = Relative concentration of compound (70 mg/Kg) in brain compared to concentration in plasma (160 ug/mL) at the time of tissue collection from rabbit; relative concentration; type: ADME, organism-based, Oryctolagus cuniculus; settings: read-out: Activity
[26] = Relative concentration of compound (70 mg/Kg) in lung compared to concentration in plasma (160 ug/mL) at the time of tissue collection from rabbit; relative concentration; type: ADME, organism-based, Oryctolagus cuniculus; settings: read-out: Activity

Row | SMILES | IC50 (A549) | MIC (Candida albicans [2]) | IC50 [3] | IC50 (D54 cell line) | Ki (Dihydrofolate reductase [4]) | IC50 (HCT-8 [5]) | IC50 [6] | IC50 (P388) | IC50 (U373 MG) | IC50 (U-87 MG) | IC50 (Vero) | Ki (Dihydrofolate reductase [7]) | IC50 (NCI-H460) | IC50 (143B) | also measured
1 | COc1cc(NCc2ccc3nc(N)nc(N)c3c2C)cc(OC)c1OC [TRIMETREXATE] | 5.3 nM | > 50 µg/mL | 12 nM | 60 nM | 1.9 nM | 1.8 nM | 4.7 nM | 2.7 nM | 9.6 nM | 11 nM | 16 nM |  |  |  | Kp [1]: 0.1
2 | COc1ccc(OC)c(Cc2cnc3nc(N)nc(N)c3c2C)c1 [PIRITREXIM] | 24 nM | > 10 µg/mL | 70 nM | 230 nM | 1.9 nM |  | 76 nM | 21 nM | 55 nM | 48 nM | 30 nM | 0.025 nM | 260 nM |  | IC50 (HCT-8 [8]): 68 nM; Increase in life-span (Mus musculus [9]): 0%; Increase in life-span (Mus musculus [10]): 40%; Increase in life-span (Mus musculus [11]): -5%; Infection score (Mus musculus [12]): 3.27; No. of mice infected /total (Mus musculus [13]): Number of mice infected to that of total number of mice ([…]/[…])
3 | COc1cc(Cn2ccc3c4c(N)nc(N)nc4ccc32)cc(OC)c1OC |  |  |  |  | 0.23 nM |  |  |  |  |  |  | 0.006 nM |  |  | MIC (Candida albicans [14]): 5 µg/mL (≈ 13.2 µM)
4 | CCC(CC)n1c(C)cc2c3c(N)nc(N)nc3ccc21 | 0.4 nM | 0.025 µg/mL (≈ 0.0882 µM) | 2.3 nM | 4.6 nM | 0.03 nM | 0.74 nM | 0.6 nM | 0.12 nM | 2.3 nM | 2.1 nM | 1 nM | 0.0003 nM | 0.5 nM | 0.8 nM | Kp [15]: 10; Increase in life-span (Mus musculus [16]): 50%; Increase in life-span (Mus musculus [17]): 80%; Increase in life-span (Mus musculus [18]): 20%; Infection score (Mus musculus [19]): 0.18; No. of mice infected /total (Mus musculus [20]): Number of mice infected to that of total number of mice (2/[…]); Log cfu/g of tissue (Mus musculus [21]): 3.6; Log cfu/g of tissue (Mus musculus [22]): 3.4; Log cfu/g of tissue (Mus musculus [23]): 3.4; Log cfu/g of tissue (Mus musculus [24]): 2.5
5 | CN(Cc1cnc2nc(N)nc(N)c2n1)c1ccc(C(=O)N[C@@H](CCC(=O)O)C(=O)O)cc1 [METHOTREXATE] | 31 nM |  | 9 nM | 16 nM |  |  | 8.3 nM | 4.8 nM | 12 nM | 22 nM | 9.2 nM |  | 9.5 nM | 8.8 nM | Kp [25]: 0.006; Kp [26]: 0.05

— ChEMBL document CHEMBL1129493 (J Med Chem, 1996)
